KCNQ1 act: human KCNQ1 channel potentiation or activation; CHO-K1 KCNQ1, thallium flux FluxOR fluorescence; stronger effect = higher value; P51787; B-score at 10 µM; 0.35% of 310,000 active;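 active = fluorescence ratio B-score, a plate-corrected score, at least three library SD, with initial intensity B-score within 5 SD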
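Assay system: CHO-K1 cells stably expressing KCNQ1; Medium: assay buffer with matched DMSO; Also added: K+/Tl+ depolarizing stimulus; Dosing: single dose; Timing: dye 90 min, compound 20 min, room temperature; Measured by: kinetic FluxOR thallium fluorescence, 10-s 1-Hz baseline, 110-s post-stimulus read; Read-out: peak-minus-minimum fluorescence over initial fluorescence, negative-control normalized, B-scored.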
KCNK3 inh: human KCNK3 channel inhibition, primary screen. 0.84% of 340,000 active. O14649. CHO-KCNK3 thallium flux, FluxOR fluorescence; stronger effect = lower value. B-score at 10 µM. AID 602410;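 active = B-score under library mean minus 4 SD, starting fluorescence ratio at most library mean plus 5 SD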;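 also: more negative B-score means stronger inhibition of thallium flux through KCNK3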
KCNK9 block: inhibitors of human KCNK9 two-pore domain potassium channel. AID 488922. HEK293 KCNK9, FluxOR thallium flux fluorescence; stronger effect = lower value. B-score at 10 µM. 1.2% of 310,000 active;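 active = ratio B-score over 3 SD below the library mean, with starting fluorescence within 5 SD of its mean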;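 also: negative B-score means less thallium flux so channel inhibition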
hERG rescue: hERG (human) protection from proarrhythmic block; Q12809; CHO-hERG, FluxOR thallium flux, dofetilide IC70 present; activation (rescue from dofetilide block), less the hit threshold, % at 10 µM; 0.51% of 310,000 active; AID 1511;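 active = activation above the mean of controls blocked by dofetilide plus 5 SD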;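 also: thallium influx through hERG after potassium depolarization seen as dye fluorescence rise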
Target sequence (Q12809 whole entry, looked up): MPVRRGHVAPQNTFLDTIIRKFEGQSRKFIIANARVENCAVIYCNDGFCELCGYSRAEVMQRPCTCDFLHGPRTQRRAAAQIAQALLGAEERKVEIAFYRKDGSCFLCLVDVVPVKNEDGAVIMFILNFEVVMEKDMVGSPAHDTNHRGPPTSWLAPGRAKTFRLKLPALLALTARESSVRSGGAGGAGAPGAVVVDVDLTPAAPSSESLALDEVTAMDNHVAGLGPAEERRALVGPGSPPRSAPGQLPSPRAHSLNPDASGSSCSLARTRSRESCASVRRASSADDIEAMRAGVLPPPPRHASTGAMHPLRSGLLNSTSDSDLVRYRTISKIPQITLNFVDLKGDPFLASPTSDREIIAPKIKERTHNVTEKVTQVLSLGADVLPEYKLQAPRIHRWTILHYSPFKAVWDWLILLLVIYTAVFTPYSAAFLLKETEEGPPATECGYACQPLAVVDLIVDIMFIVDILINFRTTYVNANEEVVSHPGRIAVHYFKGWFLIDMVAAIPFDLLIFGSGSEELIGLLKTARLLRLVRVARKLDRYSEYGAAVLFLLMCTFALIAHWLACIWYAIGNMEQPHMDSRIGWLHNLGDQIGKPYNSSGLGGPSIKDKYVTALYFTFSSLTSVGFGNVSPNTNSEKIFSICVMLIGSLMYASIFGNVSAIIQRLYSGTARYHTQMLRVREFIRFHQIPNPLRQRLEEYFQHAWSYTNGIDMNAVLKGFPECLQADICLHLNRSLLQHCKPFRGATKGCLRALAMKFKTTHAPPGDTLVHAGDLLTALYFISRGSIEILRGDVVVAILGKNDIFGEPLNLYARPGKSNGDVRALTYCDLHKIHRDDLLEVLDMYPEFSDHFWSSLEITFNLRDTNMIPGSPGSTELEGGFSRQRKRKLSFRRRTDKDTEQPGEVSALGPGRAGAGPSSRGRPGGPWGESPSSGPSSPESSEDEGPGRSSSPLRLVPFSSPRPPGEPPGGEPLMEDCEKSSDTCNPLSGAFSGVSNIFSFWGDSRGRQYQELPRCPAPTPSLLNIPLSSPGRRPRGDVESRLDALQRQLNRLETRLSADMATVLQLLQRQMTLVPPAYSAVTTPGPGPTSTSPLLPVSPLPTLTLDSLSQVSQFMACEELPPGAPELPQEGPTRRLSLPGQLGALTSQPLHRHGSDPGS
Kir21 inh: Kir2.1 (mouse) channel inhibition; P35561; HEK293-Kir2.1, FluxOR thallium flux fluorescence; stronger effect = lower value; B-score at 10 µM; 0.85% of 310,000 active;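 active = fluorescence ratio B-score at or below minus 3 SD of library scores, with starting-brightness B-score within 2 SD, cut at about -4.2 in these data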;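 also: channel flux triggered by added potassium and thallium sulfate stimulus; B-score of peak minus minimum fluorescence over baseline after thallium stimulus; more negative B-score means stronger Kir2.1 block with less thallium influx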
KCNQ1 inh: inhibitors of human KCNQ1 potassium channel | P51787 | CHO-K1 KCNQ1, FluxOR thallium flux fluorescence; stronger effect = higher value | B-score at 10 µM | 1.3% of 310,000 active | AID 2642;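 active = compounds whose thallium flux B-score, printed positive for inhibition, exceeds three library SD while starting fluorescence stays within three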;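 also: channel opened by potassium depolarization with thallium stimulus after 20 min compound exposure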
KCNK3 confirm: confirmation of human KCNK3 two-pore domain potassium channel inhibitors | shares compounds with KCNK3 inh | CHO-KCNK3 thallium flux, FluxOR fluorescence; 0% buffer, 100% carvedilol maximal block | ratio percent of control, % at 10 µM | 99% of 2,400 active;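 active = ratio percent of control, averaged over triplicates, above buffer control mean plus 5 SD, cut at about 64% in these data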;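 also: ratio is the fluorescence rise from min to max over baseline after thallium stimulus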
KCNK3 uninduced: KCNK3 inhibitor counter-screen hit in non-induced cells | shares compounds with KCNK3 inh | non-induced KCNK3 parental cells, FluxOR thallium flux; stronger effect = lower value | thallium flux ratio (lower = more inhibition) at 10 µM | 40% of 2,400 active | AID 651747;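 active = thallium flux ratio, averaged over three wells, more than 5 SD below the buffer control mean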;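 also: host cells are CHO cells without KCNK3 induction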
A number is an active result; – = inactive; · = no result shown. This is a sample that favours compounds with a hit; in the whole collection about 3.7% have one here.

SMILES	KCNQ1 act	KCNK3 inh	KCNK9 block	hERG rescue	Kir21 inh	KCNQ1 inh	KCNK3 confirm	KCNK3 uninduced
CC(C)(O)C(=O)NNC(=S)Nc1ccc(F)c(Cl)c1	–	–	–	–	–	–	·	·
COc1ccc(OC)c(-c2csc(NC(=O)Cc3ccccc3)n2)c1	–	-9.44	–	–	–	–	125.0	0.148
Fc1ccc(NC(=S)NNc2ncc(C(F)(F)F)cc2Cl)c(F)c1	–	–	–	–	–	–	·	·
CCN(Cc1ccccc1)C(=O)c1nn(-c2ccc(OC)cc2)c(=O)c2c1c1ccccc1n2C	–	–	–	–	–	–	·	·
Cc1ccc(-c2onc(C)c2C)cc1S(=O)(=O)N1CCOc2ccccc21	–	-9.8	–	–	–	–	126	0.15
CCOc1cc(/C=C2\C(=O)N(Cc3ccco3)C(C)=C2C(=O)OC)ccc1O	–	-9.47	–	–	–	–	71.3	–
CCn1c(COc2ccc(C)cc2)nc2ccccc21	–	-12	–	–	–	–	112	–
O=C1/C(=C/c2ccc(Br)cc2)Oc2cc(O)ccc21	–	-11.8	–	–	–	6	119.3	0.133
Fc1cccc(F)c1[B-](F)(F)F	·	–	·	·	·	·	·	·
O=C(OC(c1ccccc1)c1nccc2ccccc12)c1ccccc1 (centres undefined)	·	-11	·	·	·	·	105	0.14
Cc1ccc(S(=O)(=O)Nc2ccc(N(C)S(=O)(=O)c3ccc(C)cc3)cc2)cc1	–	–	-7	–	–	–	86	–
O=C(NCC(=O)N1CCCC1)c1ccc(Cl)cc1	–	–	–	–	–	–	·	·
COC(=O)C(Cc1csc2ccc(Cl)cc12)NC(=O)c1ccc(Cl)cc1 (centres undefined)	–	-10.4	–	–	–	–	140.3	0.145
O=C(NCCSc1c[nH]c2ccccc12)c1c(F)cccc1F	–	-10	–	–	–	–	101	–
CCOC(=O)CN1C(=O)/C(=C/c2c(F)cccc2Cl)Oc2ccccc21	–	-8.8	-7.81	–	–	6	123.3	–
CCCCn1nc(NC(=O)c2cccs2)c2cc3ccccc3nc21	–	-9.53	–	–	–	–	117.7	0.14
COC(=O)CSc1nnc2n(C3CCCCC3)c(=O)c3c4c(sc3n12)CCCC4	–	-9.5	–	–	–	–	96	0.15
COc1ccc(C)cc1NC(=O)CO/N=C(\N)CC(=O)NC1CCCCC1	·	–	·	·	·	·	·	·
CCCCc1nc(NCCNC(=O)c2ccccc2)c(C#N)c2c1CSC(C)(C)C2	–	-10.1	–	–	–	–	136.3	0.112
O=C(CCNC(=O)c1ccccc1Cl)NCC1COc2ccccc2O1 (centres undefined)	·	–	·	·	·	·	·	·
N#Cc1cccc(NC(=O)CNc2cc(S(=O)(=O)N3CCOCC3)ccc2N2CCCC2)c1	·	–	·	·	·	·	·	·
COc1cc(OC)cc(-c2c(-c3cccs3)c3cc(-c4ccc5[nH]ccc5c4)ccc3n2C)c1	·	–	·	·	·	·	·	·
COc1ccc(Cl)cc1NC(=S)NC(=O)c1ccco1	·	–	·	·	·	·	·	·
O=C(O)c1ccc(Nc2nc3ccccc3nc2NS(=O)(=O)c2ccc(F)cc2)cc1	–	–	–	–	–	–	·	·
C=CCOc1c(CNc2ccc(S(N)(=O)=O)cc2)cccc1OC	–	–	–	–	–	–	·	·
SMILES	KCNQ1 act	KCNK3 inh	KCNK9 block	hERG rescue	Kir21 inh	KCNQ1 inh	KCNK3 confirm	KCNK3 uninduced
Cn1c2ccccc2c2cc(/C=N/NC(=O)c3cc(O)cc(O)c3)ccc21	–	–	–	–	–	–	·	·
Cc1ccc(C(=O)Nc2cccc(-c3nc4ncccc4o3)c2)cc1	–	-10	–	–	–	–	90	–
O=C(CCC1CCCCC1)NC1CCCCC1	·	–	·	·	·	·	·	·
Cc1cc(C)cc(NC(=O)c2cccc3c2C(=O)N(C2CCCCC2)C3)c1	–	-9.34	–	–	–	–	107.3	–
CN(C)CCN(Cc1ccccc1)c1ccnc(N(C)C)c1C#N	–	–	–	–	–	–	·	·
Cc1c(Cl)cccc1NC(=S)NCC1COc2ccccc2O1 (centres undefined)	–	-8.9	–	–	–	–	125	0.14
Oc1ccc(/C=C/c2ccc3cccc(O)c3n2)cc1Br	–	-11	–	–	–	–	135	0.12
CCC(C(=O)NCCc1ccc(C)cc1)n1nc(C)c2c(C)n(-c3ccccc3)nc2c1=O (centres undefined)	–	-9.4	–	–	–	–	99	–
O=C1c2ccccc2NC(c2ccc(Br)o2)N1O (centres undefined)	·	–	·	·	·	·	·	·
N=c1n(Cc2ccc(Cl)cc2)c2ccccc2n1CC(O)COc1ccccc1 (centres undefined)	–	-12	–	–	-9.6	–	123	–
c1ccc(-n2c(SCc3nc(-c4cccs4)no3)nnc2-c2ccco2)cc1	–	–	–	–	–	–	·	·
O=C(Nc1cccc(Cl)c1)OC1CCCCc2cccnc21 (centres undefined)	–	-9.3	–	–	–	–	116	–
COc1cccc(/C=C2/Sc3ccc(C(=O)NCCN4CCCCCC4)cc3NC2=O)c1	–	-10	–	–	–	7	112	–
CN(C)CC/C=C1\c2ccccc2COc2ccccc21	–	–	–	–	–	–	·	·
CN(C)CCn1c(SCc2ccccc2C#N)nc2c(sc3ccccc32)c1=O	–	-10	–	–	–	–	107	0.16
CCc1noc(C)c1C(=O)N(C)CC(=O)Nc1ccc(F)c(F)c1F	–	–	–	–	–	–	·	·
CC(C)C(OC(=O)c1ccccc1)c1nccc2ccccc12 (centres undefined)	–	–	–	–	–	–	·	·
COc1cc(Nc2nc3ccccc3nc2NS(=O)(=O)c2ccc([N+](=O)[O-])cc2)cc(OC)c1OC	–	-12.2	–	–	–	10	129.3	0.123
O=C(NCCn1cc(SCc2ccccc2)c2ccccc21)c1ccccc1F	–	-15.5	–	–	–	8	124.3	0.146
CCOc1ccc(CN(C)c2nc(-c3cccnc3)nc3ccccc23)cc1OC	–	-16	–	–	–	–	104	–
COc1ccc(CN(C(=O)c2ccco2)c2ccc(C)c(C)c2)cc1	–	-10.5	-7.1	–	–	–	105.3	–
Clc1cccc(OCc2nnc(-c3ccccc3Br)o2)c1	–	-10.6	–	–	–	–	104.7	–
COc1ccccc1NC(=O)c1ccc2c(O)c(S(=O)(=O)c3ccccc3)c(=O)[nH]c2c1	–	–	–	–	–	–	·	·
COc1ccc(Cl)cc1NC(=O)CN(C)C(=O)CCC(=O)c1cc(C)sc1C	–	–	–	–	–	–	·	·
CCOC(=O)c1c(NC(=O)C2CCCO2)sc(C)c1C (centres undefined)	–	-10.5	–	–	–	–	108.7	–
c1ccc(-c2nc(NCCCn3ccnc3)c3ccccc3n2)cc1	–	-11	–	–	–	–	100	0.15

Bioassay records (PubChem BioAssay)
